According to ChEMBL document CHEMBL1145132, “N-hydroxy-3-phenyl-2-propenamides as novel inhibitors of human histone deacetylase with in vivo antitumor activity: discovery of (2E)-N-hydroxy-3-[4-[[(2-hydroxyethyl)[2-(1H-indol-3-yl)ethyl]amino]methyl]phenyl]-2-propenamide (NVP-LAQ824)” (J Med Chem, 2003):
Values joined by “and” are separate entries in the source; they are usually repeats but may differ in a detail not shown here. Equal values may be shown once.

What was measured:
[1] = system: NCI-H1299; test: Inhibitory activity against H1299 human lung carcinoma cell growth; format: functional, cell-based
[2] = system: HCT-116; test: Inhibitory activity against HCT116 human colon cell growth; format: functional, cell-based
[3] = target: Histone deacetylase; test: Inhibitory activity against histone deacetylase (HDAC) enzyme obtained from H1299 human lung carcinoma cell lysates
[4] = system: Mus musculus; test: Ratio of the change in tumor volume of treated animals to the change in tumor volume of control animals at a dose of 25 mg/kg; format: functional
Summary of the method: (§1)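 HCT116 sc xenografts (≈10⁶ cells) in female athymic nude mice, eight per group, treated from ≈100 mm³ tumors with iv lactate salt in 10% DMSO/D5W qd 5×/week for 10 or 15 doses. Tumors measured weekly; % T/C = change in treated tumor volume over change in vehicle-control tumor volume; one-tailed Student's t-test.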

[5] = system: Mus musculus; test: Ratio of the change in tumor volume of treated animals to the change in tumor volume of control animals at a dose of 50 mg/kg; format: functional; summary of the method: as §1
[6] = system: Mus musculus; test: Compound was tested in vivo for efficacy in athymic mice bearing HCT116 subcutaneous tumor xenografts at a dose of 25 mg/kg and change in the body weight of the mouse was evaluated; format: functional
[7] = system: Mus musculus; test: Compound was tested in vivo for efficacy in athymic mice bearing HCT116 subcutaneous tumor xenografts at a dose of 50 mg/kg and change in the body weight of the mouse was evaluated; format: functional; conditions: route intravenous
Summary of the method: (§2)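 Female outbred athymic nu/nu mice, ≈10⁶ HCT116 cells injected sc in right axillary region under anesthesia; treatment began when tumors ≈100 mm³ (day 13 post-implant), groups of eight balanced on tumor volume. Compound given iv as lactate salt in 10% DMSO/D5W, qd 5×/week for 15 doses. Individual body weights recorded once weekly; % change from start reported.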

[8] = system: Mus musculus; test: Compound was tested in vivo for maximum tolerated dose (MTD) that resulted in no deaths when administered intravenously for five days; format: functional
Summary of the method: (§3)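 Athymic mice, four per group, dosed iv once daily for five consecutive days, up to a maximum of 200 mg/kg/day. Compound given as the lactate salt in 10% DMSO in 5% dextrose/water (final DMSO 10%). MTD taken as the highest dose that caused no deaths.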

[9] = system: Mus musculus; test: Ratio of number of deaths of mice to the number of mice tested was determined at a dose of 10 mg/kg; dead/total = 0 / 8; format: functional
Summary of the method: (§4)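 Female outbred athymic nu/nu mice, eight per group, carrying subcutaneous right-axillary HCT116 (≈10⁶ cells) or A549 (≈10⁷ cells) xenografts, started treatment at ≈100 mm³ tumour volume. Drug given as lactate salt in 10% DMSO/D5W, iv qd 5×/week for 15 doses. Body weights and tumours recorded weekly; deaths counted per group as dead/total.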

[10] = system: Mus musculus; test: Ratio of the change in tumor volume of treated animals to the change in tumor volume of control animals at a dose of 100 mg/kg; format: functional; summary of the method: as §1
[11] = system: Mus musculus; test: Ratio of the change in tumor volume of treated animals to the change in tumor volume of control animals at a dose of 10 mg/kg; format: functional; summary of the method: as §1
[12] = system: Mus musculus; test: Compound was tested in vivo for efficacy in athymic mice bearing HCT116 subcutaneous tumor xenografts at a dose of 10 mg/kg and change in the body weight of the mouse was evaluated; format: functional; conditions: route intravenous; summary of the method: as §2
[13] = system: Mus musculus; test: Compound was tested in vivo for efficacy in athymic mice bearing HCT116 subcutaneous tumor xenografts at a dose of 100 mg/kg and change in the body weight of the mouse was evaluated; format: functional; conditions: route intravenous; summary of the method: as §2
[14] = system: Mus musculus; test: Ratio of number of deaths of mice to the number of mice tested was determined at a dose of 50 mg/kg; dead/total = 0 / 8; format: functional; summary of the method: as §4
[15] = system: Mus musculus; test: Ratio of number of deaths of mice to the number of mice tested was determined at a dose of 100 mg/kg; dead/total = 0 / 8; format: functional; summary of the method: as §4
[16] = system: Mus musculus; test: Compound was tested for efficacy in athymic mice bearing HCT116 subcutaneous tumor xenografts at a dose of 50 mg/kg and change in the body weight of the mouse was evaluated; format: functional; summary of the method: as §2
[17] = system: Mus musculus; test: Compound was tested for maximum tolerated dose (MTD) that resulted in no deaths when administered intravenously for five days; format: functional; summary of the method: as §3
[18] = system: Mus musculus; test: Compound was tested for efficacy in athymic mice bearing HCT116 subcutaneous tumor xenografts at a dose of 45 mg/kg and change in the body weight of the mouse was evaluated; format: functional
[19] = system: Mus musculus; test: Ratio of the change in tumor volume of treated animals to the change in tumor volume of control animals at a dose of 45 mg/kg; format: functional; summary of the method: as §1

## O=C(/C=C/c1ccc(CNCCCc2c[nH]c3ccccc23)cc1)NO
[1]
  IC50: 1000 nM
[2]
  IC50: 100 nM
[3]
  IC50: 53 nM

## O=C(/C=C/c1ccc(CNCCc2c[nH]c3ccc(F)cc23)cc1)NO
[1]
  IC50: 310 nM
[4]
  T/C: 19%
[5]
  T/C: 13%
[2]
  IC50: 30 nM
[6]
  Body weight change: -6.6%
[7]
  Body weight change: -1.7%
[8]
  MTD: 100 mg/kg
[9]
  Ratio: 0
[10]; 100 mg/kg
  T/C: 16% and 8%
[11]
  T/C: 40%
[12]
  Body weight change: -6.4%
[3]
  IC50: 14 nM
[13]; 100 mg/kg
  Body weight change: 6.7% and 7.5%
[14]
  Ratio: 0
[15]
  Ratio: 0

## O=C(/C=C/c1ccc(CNCCc2coc3ccccc23)cc1)NO
[1]
  IC50: 180 nM
[5]
  T/C: 49%
[2]
  IC50: 30 nM
[7]
  Body weight change: 0.5%
[8]
  MTD: 50 mg/kg
[3]
  IC50: 16 nM

## CC(Cc1c[nH]c2ccccc12)NCc1ccc(/C=C/C(=O)NO)cc1 (centres undefined)
[1]
  IC50: 410 nM
[2]
  IC50: 20 nM
[3]
  IC50: 24 nM

## COc1ccccc1NCCNCc1ccc(/C=C/C(=O)NO)cc1
[1]
  IC50: 2160 nM
[2]
  IC50: 170 nM
[3]
  IC50: 111 nM

## O=C(/C=C/c1ccc(CNCc2c[nH]c3ccccc23)cc1)NO
[1]
  IC50: 2200 nM
[2]
  IC50: 160 nM
[3]
  IC50: 59 nM

## CC(NCCc1c[nH]c2ccccc12)c1ccc(/C=C/C(=O)NO)cc1 (centres undefined)
[1]
  IC50: 480 nM
[2]
  IC50: 15 nM
[3]
  IC50: 23 nM

## O=C(/C=C/c1ccc(CN2CCC(c3c[nH]c4ccccc34)CC2)cc1)NO
[1]
  IC50: 900 nM
[2]
  IC50: 110 nM
[3]
  IC50: 53 nM

## O=C(/C=C/c1ccc(CNCCOc2ccccc2)cc1)NO
[1]
  IC50: 1530 nM
[2]
  IC50: 160 nM
[3]
  IC50: 69 nM

## O=C(/C=C/c1ccc(CNCCCn2c3ccccc3c3ccccc32)cc1)NO
[1]
  IC50: 1100 nM
[2]
  IC50: 160 nM
[3]
  IC50: 79 nM

## O=C(/C=C/c1ccc(CNCCc2c[nH]c3ccc(OCc4ccccc4)cc23)cc1)NO
[1]
  IC50: 65 nM
[5]
  T/C: 45%
[2]
  IC50: 40 nM
[16]
  Body weight change: -3%
[17]
  MTD: 50 mg/kg

## COc1ccc2[nH]cc(CCNCc3ccc(/C=C/C(=O)NO)cc3)c2c1
[1]
  IC50: 580 nM
[4]
  T/C: 38%
[5]
  T/C: 24%
[2]
  IC50: 30 nM
[6]
  Body weight change: -5.5%
[7]
  Body weight change: -8.1%
[8]
  MTD: 100 mg/kg
[9]
  Ratio: 0
[10]; 100 mg/kg
  T/C: 9% and 22%
[11]
  T/C: 64%
[12]
  Body weight change: -4.6%
[3]
  IC50: 14 nM
[13]; 100 mg/kg
  Body weight change: 7.4% and 12%
[14]
  Ratio: 0
[15]
  Ratio: 0

## O=C(/C=C/c1ccc(CNCCc2cc3ccccc3[nH]2)cc1)NO
[1]
  IC50: 540 nM
[2]
  IC50: 40 nM
[3]
  IC50: 46 nM

## Cc1nc2ccccc2n1CCNCc1ccc(/C=C/C(=O)NO)cc1
[1]
  IC50: 2750 nM
[2]
  IC50: 200 nM
[3]
  IC50: 38 nM

## CC(C)N(CCc1c[nH]c2ccccc12)Cc1ccc(/C=C/C(=O)NO)cc1
[1]
  IC50: 30 nM
[4]
  T/C: 29%
[6]
  Body weight change: -4.1%
[8]
  MTD: 25 mg/kg

## O=C(/C=C/c1ccc(NCCCc2c[nH]c3ccccc23)cc1)NO
[1]
  IC50: 820 nM
[2]
  IC50: 480 nM
[3]
  IC50: 262 nM

## O=C(/C=C/c1ccc(CN(CCc2c[nH]c3ccccc23)C2CCCCC2)cc1)NO
[1]
  IC50: 40 nM
[2]
  IC50: 17 nM
[3]
  IC50: 20 nM

## O=C(/C=C/c1ccc(CNCCCCc2c[nH]c3ccccc23)cc1)NO
[1]
  IC50: 480 nM
[2]
  IC50: 30 nM
[3]
  IC50: 37 nM

## O=C(/C=C/c1ccc(CN(CCOC(=O)NCc2ccoc2)CCc2c[nH]c3ccccc23)cc1)NO
[1]
  IC50: 180 nM
[2]
  IC50: 15 nM
[3]
  IC50: 370 nM

## O=C(/C=C/c1ccc(CN(CCCc2ccccc2)Cc2ccccn2)cc1)NO
[1]
  IC50: 2740 nM
[2]
  IC50: 740 nM
[3]
  IC50: 278 nM

## O=C(/C=C/c1ccc(CNCc2cc3ccccc3[nH]2)cc1)NO
[1]
  IC50: 940 nM
[2]
  IC50: 50 nM
[3]
  IC50: 51 nM

## O=C(/C=C/c1ccc(CN2CCc3c([nH]c4ccccc34)C2)cc1)NO
[1]
  IC50: 2900 nM
[2]
  IC50: 430 nM
[3]
  IC50: 118 nM

## O=C(/C=C/c1ccc(CN(CCCc2ccccc2)Cc2cccnc2)cc1)NO
[1]
  IC50: 1700 nM
[2]
  IC50: 420 nM
[3]
  IC50: 164 nM

## O=C(/C=C/c1ccc(CNCCCc2ccccc2)cc1)NO
[1]
  IC50: 800 nM
[18]
  Body weight change: -3.1%
[2]
  IC50: 50 nM
[19]
  T/C: 86%
[3]
  IC50: 150 nM
[17]
  MTD: 45 mg/kg

## O=C(/C=C/c1ccc(CNCCc2ccc3c(c2)OCO3)cc1)NO
[1]
  IC50: 500 nM
[2]
  IC50: 50 nM
[3]
  IC50: 30 nM

## O=C(/C=C/c1ccc(CN(CCc2c[nH]c3ccccc23)C(CO)CO)cc1)NO
[1]
  IC50: 2500 nM
[2]
  IC50: 160 nM
[3]
  IC50: 52 nM

## O=C(/C=C/c1ccc(CN[C@H](CO)Cc2c[nH]c3ccccc23)cc1)NO
[1]
  IC50: 810 nM
[2]
  IC50: 50 nM
[3]
  IC50: 27 nM

## O=C(/C=C/c1ccc(CNCCc2c[nH]c3ccccc23)cc1)NO
[1]
  IC50: 400 nM
[4]
  T/C: 40%
[5]
  T/C: 13%
[6]
  Body weight change: -7%
[7]
  Body weight change: -7.3%
[8]
  MTD: 100 mg/kg
[10]
  T/C: 17%
[11]
  T/C: 56%
[12]
  Body weight change: -10.2%
[13]
  Body weight change: -9.4%

## O=C(/C=C/c1ccc(CN(CCO)CCc2cnc3ccccc3c2)cc1)NO
[1]
  IC50: 530 nM
[5]
  T/C: 78%
[2]
  IC50: 40 nM
[7]
  Body weight change: 3.1%
[8]
  MTD: 50 mg/kg
[3]
  IC50: 24 nM

## Nc1ccccc1NC(=O)c1ccc(CNC(=O)OCc2ccccc2)cc1
[1]
  IC50: 6820 nM
[2]
  IC50: 670 nM
[3]
  IC50: > 10000 nM

## O=C(/C=C/c1ccc(CN[C@@H](CO)Cc2c[nH]c3ccccc23)cc1)NO
[1]
  IC50: 750 nM
[2]
  IC50: 40 nM
[3]
  IC50: 40 nM

## O=C(/C=C/c1ccc(CN(CCc2c[nH]c3ccccc23)Cc2ccccc2)cc1)NO
[1]
  IC50: 2060 nM
[2]
  IC50: 120 nM
[3]
  IC50: 85 nM
